As a reminder, the IC50 is the concentration at which inhibition is half-maximal. Read a high IC50 as weaker potency.

The text below walks through data of ChEMBL document CHEMBL1158526, “Labeled 3-aryl-4-indolylmaleimide derivatives and their potential as angiogenic PET biomarkers” (Bioorg Med Chem, 2010).

In test [1] the target is Mast/stem cell growth factor receptor Kit (Homo sapiens, UniProt P10721). Nature of the test: Inhibition of KIT after 80 mins by radiometric protein kinase assay. In short, it runs like this: (§1)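 The substrate was Poly(Glu,Tyr)4:1. 12 concentrations were run in triplicate with 1% final DMSO, at 30 °C for 80 min. Reactions were stopped with 2% H₃PO₄, washed with 0.9% NaCl, and ³³P incorporation was read by scintillation counting.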

In test [2] the target is Platelet-derived growth factor receptor alpha (Homo sapiens, UniProt P16234). In words: Inhibition of PDGFRalpha after 80 mins by radiometric protein kinase assay. In short, it runs like this:
(§2)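 Radiometric [γ-33P]-ATP kinase assay with poly(Ala,Glu,Lys,Tyr) 6:2:5:1 substrate. Incubated 30 °C for 80 min, then stopped with 2% H3PO4 and washed with 0.9% NaCl. 33Pi incorporation read by scintillation counting. IC50 from 12 concentrations in triplicate; plate quality checked by Z'-factor.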

Test [3] addresses Insulin-like growth factor 1 receptor (Homo sapiens, UniProt P08069). In words: Inhibition of IGF1R after 80 mins by radiometric protein kinase assay. In short, it runs like this: (§3)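 Radiometric [γ-33P]-ATP kinase assay with poly(Glu,Tyr) 4:1 substrate. Reaction run 80 min at 30 °C, stopped with 2% H3PO4 and washed with 0.9% NaCl. 33Pi incorporation counted by microplate scintillation. IC50 from 12 concentrations tested in triplicate, with Z'-factor used as plate control.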

Test [4] has as its target Receptor tyrosine-protein kinase erbB-2 (Homo sapiens, UniProt P04626). Nature of the test: Inhibition of ERBB2 after 80 mins by radiometric protein kinase assay. In short, it runs like this: as §1
Test [5] addresses Vascular endothelial growth factor receptor 1 (Homo sapiens, UniProt P17948). In words: Inhibition of VEGFR1 after 80 mins by radiometric protein kinase assay. In short, it runs like this: as §3
In test [6] the target is Vascular endothelial growth factor receptor 3 (Homo sapiens, UniProt P35916). In words: Inhibition of VEGFR3 after 80 mins by radiometric protein kinase assay. In short, it runs like this: as §3
Test [7] addresses Platelet-derived growth factor receptor beta (Homo sapiens, UniProt P09619). In words: Inhibition of PDGFRbeta after 80 mins by radiometric protein kinase assay.
Test [8] concerns the target Epidermal growth factor receptor (Homo sapiens, UniProt P00533). Nature of the test: Inhibition of EGFR after 80 mins by radiometric protein kinase assay.
Test [9] has as its target Vascular endothelial growth factor receptor 2 (Homo sapiens, UniProt P35968). In words: Inhibition of VEGFR2 after 80 mins by radiometric protein kinase assay. In short, it runs like this:
as §3

Another test concerns the target Angiopoietin-1 receptor (Homo sapiens, UniProt Q02763). Nature of the test: Inhibition of TIE2 after 80 mins by radiometric protein kinase assay. In short, it runs like this: as §2

Chain of Platelet-derived growth factor receptor alpha (P16234 whole entry): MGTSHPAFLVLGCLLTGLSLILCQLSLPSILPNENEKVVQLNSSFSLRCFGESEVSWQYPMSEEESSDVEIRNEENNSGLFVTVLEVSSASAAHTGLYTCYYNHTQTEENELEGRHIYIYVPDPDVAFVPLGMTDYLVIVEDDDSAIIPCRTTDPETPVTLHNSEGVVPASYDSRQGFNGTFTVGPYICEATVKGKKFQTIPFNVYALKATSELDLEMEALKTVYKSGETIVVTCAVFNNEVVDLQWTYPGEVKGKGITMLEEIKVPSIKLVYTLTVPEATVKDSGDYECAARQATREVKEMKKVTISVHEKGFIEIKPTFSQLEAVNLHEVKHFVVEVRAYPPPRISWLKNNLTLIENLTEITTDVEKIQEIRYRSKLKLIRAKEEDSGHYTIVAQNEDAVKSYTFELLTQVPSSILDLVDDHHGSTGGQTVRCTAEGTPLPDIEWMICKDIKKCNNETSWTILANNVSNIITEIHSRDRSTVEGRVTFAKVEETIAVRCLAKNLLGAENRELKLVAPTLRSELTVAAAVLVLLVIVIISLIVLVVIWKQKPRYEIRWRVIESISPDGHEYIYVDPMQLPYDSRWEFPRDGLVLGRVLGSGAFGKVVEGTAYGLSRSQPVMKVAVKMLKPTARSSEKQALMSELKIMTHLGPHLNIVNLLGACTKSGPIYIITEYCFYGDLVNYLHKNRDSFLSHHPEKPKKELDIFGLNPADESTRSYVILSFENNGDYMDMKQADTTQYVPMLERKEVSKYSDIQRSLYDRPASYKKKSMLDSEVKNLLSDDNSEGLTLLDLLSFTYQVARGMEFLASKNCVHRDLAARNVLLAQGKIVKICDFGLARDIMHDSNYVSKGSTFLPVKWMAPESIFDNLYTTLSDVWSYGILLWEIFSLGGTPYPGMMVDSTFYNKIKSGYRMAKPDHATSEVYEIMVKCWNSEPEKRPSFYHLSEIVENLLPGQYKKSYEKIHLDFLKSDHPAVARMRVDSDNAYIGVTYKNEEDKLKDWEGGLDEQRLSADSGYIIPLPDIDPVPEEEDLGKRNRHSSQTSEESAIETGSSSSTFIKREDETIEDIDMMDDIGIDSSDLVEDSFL
Chain of Vascular endothelial growth factor receptor 2 (P35968 whole entry): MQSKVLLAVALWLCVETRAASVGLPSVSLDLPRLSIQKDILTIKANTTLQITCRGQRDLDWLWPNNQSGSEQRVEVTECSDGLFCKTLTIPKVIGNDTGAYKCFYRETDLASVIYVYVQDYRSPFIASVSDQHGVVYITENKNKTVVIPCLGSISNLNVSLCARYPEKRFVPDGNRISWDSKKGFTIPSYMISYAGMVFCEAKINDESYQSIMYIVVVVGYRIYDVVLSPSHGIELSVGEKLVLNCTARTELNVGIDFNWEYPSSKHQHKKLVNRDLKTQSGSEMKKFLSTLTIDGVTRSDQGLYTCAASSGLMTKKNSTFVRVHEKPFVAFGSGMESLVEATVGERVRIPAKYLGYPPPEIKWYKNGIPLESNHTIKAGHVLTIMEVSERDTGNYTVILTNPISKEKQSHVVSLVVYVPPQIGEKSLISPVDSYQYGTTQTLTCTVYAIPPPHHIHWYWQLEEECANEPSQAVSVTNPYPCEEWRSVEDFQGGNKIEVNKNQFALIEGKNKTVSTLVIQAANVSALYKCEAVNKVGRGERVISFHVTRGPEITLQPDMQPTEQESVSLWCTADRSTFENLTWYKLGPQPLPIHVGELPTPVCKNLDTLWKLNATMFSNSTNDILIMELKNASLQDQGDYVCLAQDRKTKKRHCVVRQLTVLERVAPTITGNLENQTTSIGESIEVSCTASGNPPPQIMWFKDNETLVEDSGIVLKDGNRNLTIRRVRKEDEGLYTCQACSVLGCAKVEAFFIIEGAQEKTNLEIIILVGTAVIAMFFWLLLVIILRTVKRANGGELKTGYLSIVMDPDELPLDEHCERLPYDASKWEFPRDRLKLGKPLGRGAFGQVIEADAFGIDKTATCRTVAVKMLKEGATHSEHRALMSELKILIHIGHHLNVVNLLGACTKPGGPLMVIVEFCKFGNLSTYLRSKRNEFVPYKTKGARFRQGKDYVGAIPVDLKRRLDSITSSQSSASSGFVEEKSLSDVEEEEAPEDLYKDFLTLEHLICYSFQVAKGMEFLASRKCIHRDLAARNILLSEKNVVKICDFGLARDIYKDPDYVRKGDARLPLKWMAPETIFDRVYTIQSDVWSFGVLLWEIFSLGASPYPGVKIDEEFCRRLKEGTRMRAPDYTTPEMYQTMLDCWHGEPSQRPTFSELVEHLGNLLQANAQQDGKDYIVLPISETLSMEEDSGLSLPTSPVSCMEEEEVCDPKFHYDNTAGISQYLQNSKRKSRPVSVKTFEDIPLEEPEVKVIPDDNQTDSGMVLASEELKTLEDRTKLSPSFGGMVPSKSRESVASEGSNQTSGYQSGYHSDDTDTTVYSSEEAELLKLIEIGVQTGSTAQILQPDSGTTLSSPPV
Chain of Mast/stem cell growth factor receptor Kit (P10721 whole entry): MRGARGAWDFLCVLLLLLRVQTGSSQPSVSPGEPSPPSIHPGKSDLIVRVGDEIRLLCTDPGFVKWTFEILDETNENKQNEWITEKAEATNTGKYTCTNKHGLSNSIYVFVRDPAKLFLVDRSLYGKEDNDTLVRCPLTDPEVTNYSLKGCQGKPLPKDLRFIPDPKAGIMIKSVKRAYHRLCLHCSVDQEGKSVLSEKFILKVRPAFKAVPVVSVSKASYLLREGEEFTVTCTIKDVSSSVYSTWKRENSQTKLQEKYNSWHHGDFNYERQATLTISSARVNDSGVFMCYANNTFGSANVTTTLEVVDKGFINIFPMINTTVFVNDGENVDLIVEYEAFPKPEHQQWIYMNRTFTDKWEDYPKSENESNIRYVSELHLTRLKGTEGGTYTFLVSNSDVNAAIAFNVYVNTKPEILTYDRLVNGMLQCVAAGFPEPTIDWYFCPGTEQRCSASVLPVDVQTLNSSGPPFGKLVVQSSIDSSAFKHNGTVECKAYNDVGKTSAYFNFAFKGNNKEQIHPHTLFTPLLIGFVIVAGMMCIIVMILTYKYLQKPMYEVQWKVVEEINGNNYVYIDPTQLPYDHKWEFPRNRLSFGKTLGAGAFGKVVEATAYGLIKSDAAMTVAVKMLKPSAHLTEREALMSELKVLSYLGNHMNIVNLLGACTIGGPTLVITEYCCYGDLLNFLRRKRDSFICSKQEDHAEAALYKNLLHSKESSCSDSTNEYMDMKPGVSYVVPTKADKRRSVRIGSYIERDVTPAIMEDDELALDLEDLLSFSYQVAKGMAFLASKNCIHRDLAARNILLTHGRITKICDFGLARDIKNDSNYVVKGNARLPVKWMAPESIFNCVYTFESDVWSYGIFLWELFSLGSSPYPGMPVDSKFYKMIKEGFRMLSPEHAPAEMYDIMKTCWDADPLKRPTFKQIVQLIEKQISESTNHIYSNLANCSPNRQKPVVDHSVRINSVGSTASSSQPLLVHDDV
Chain of Platelet-derived growth factor receptor beta (P09619 whole entry): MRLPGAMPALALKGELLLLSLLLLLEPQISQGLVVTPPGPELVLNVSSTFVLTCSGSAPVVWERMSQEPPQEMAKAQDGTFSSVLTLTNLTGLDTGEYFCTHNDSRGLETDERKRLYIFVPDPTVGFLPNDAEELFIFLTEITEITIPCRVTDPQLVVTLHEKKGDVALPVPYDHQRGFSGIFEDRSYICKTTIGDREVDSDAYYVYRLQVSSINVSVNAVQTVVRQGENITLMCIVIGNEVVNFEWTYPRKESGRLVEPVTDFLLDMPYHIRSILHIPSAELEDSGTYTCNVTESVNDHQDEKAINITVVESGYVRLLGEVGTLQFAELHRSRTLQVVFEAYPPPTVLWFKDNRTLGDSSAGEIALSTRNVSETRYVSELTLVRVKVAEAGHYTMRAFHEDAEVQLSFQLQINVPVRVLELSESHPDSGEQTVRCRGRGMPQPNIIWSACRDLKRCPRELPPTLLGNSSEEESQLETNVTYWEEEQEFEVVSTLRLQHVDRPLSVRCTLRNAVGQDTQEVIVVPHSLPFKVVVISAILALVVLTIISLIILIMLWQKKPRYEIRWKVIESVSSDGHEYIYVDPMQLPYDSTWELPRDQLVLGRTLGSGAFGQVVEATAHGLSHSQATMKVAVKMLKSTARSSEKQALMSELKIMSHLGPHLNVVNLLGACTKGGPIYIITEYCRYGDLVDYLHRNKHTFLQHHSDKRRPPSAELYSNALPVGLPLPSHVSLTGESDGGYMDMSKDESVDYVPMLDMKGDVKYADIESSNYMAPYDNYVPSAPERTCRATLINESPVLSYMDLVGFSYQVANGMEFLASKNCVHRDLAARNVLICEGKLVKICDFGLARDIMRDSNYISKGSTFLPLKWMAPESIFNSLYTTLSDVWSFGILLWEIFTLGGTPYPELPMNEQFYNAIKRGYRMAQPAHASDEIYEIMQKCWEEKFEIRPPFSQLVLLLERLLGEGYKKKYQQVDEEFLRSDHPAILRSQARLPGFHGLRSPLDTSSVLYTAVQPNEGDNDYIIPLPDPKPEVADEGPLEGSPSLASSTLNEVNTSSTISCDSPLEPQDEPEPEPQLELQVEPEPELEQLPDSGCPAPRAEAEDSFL

Turning to `COc1cc(C2=C(c3c[nH]c4ccc(F)cc34)C(=O)NC2=O)cc(OC)c1OC`, the IC50 is 3470 nM in test [1]; 1800 nM in [2]; 8530 nM in test [3]; above 8480 nM in test [4]; 150 nM in test [5]; 66 nM in [6]. In addition, the IC50 in [7] was 2670 nM; in test [8] it was above 8480 nM; in test [9] it was 82 nM; against Angiopoietin-1 receptor, 1570 nM.
`COc1cc(C2=C(c3c[nH]c4ccc(Br)cc34)C(=O)NC2=O)cc(OC)c1OC`: the IC50 in [1] was 3220 nM; in test [2], 1160 nM; in test [3], 4240 nM; in test [4], 13300 nM; in [5], 72.4 nM; in test [6], 21 nM. For the same molecule, the IC50 in [7] stood at 900 nM; in [8] it was 5800 nM; in test [9], 22.5 nM; against Angiopoietin-1 receptor, 2370 nM.
